ChEMBL document CHEMBL5055684, “Into Deep Water: Optimizing BCL6 Inhibitors by Growing into a Solvated Pocket” (J Med Chem, 2021)

molecular target: B-cell lymphoma 6 protein (Homo sapiens, UniProt P41182); assay: Inhibition of BCOR peptide binding to human BCL6 expressed in Escherichia coli measured after 270 mins by BCOR ULight TR-FRET assay; settings: not given
Method in brief: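 Biochemical TR-FRET assay with the BTB domain of BCL6 (not full-length protein) and a short corepressor-derived peptide, measuring inhibition of their binding. The result is reported as an IC50.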

| Structure (SMILES) | IC50 [nM] |
| --- | --- |
| CNC(=O)COc1cc2cc(Nc3nc(N4CCC(C(=O)N(C)C)CC4)ncc3Cl)cc(OC)c2n(C)c1=O | < 30 |

tested on: not listed separately; assay: Plasma concentration in BALB/c mouse assessed as unbound fraction at 1 mg/kg, iv or 5 mg/kg, po; format: ADME, organism-based; settings: not given
Method in brief: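 Unbound fraction measured by equilibrium dialysis in mouse plasma.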

| Structure (SMILES) | fraction unbound |
| --- | --- |
| Cn1c(=O)cc(NC(C)(C)c2ncc(C3CC3)cn2)c2cc(Nc3ccnc(Cl)c3C#N)ccc21 | 0.013 |

tested on: Mus musculus; assay: Toxicity in BALB/c mouse at 1 mg/kg, iv or 5 mg/kg, po; format: organism-based; settings: in vivo

| Structure (SMILES) | Activity |
| --- | --- |
| Cn1c(=O)cc(NC(C)(C)c2ncc(C3CC3)cn2)c2cc(Nc3ccnc(Cl)c3C#N)ccc21 | Non-Toxic |

tested on: not listed separately; assay: Permeability of the compound by PAMPA; format: ADME; settings: read-out: permeability (converted)

| Structure (SMILES) | Papp [×10⁻⁶ cm/s] |
| --- | --- |
| Cc1cnc(C(C)Nc2cc(=O)n(C)c3ccc(Nc4ccnc(Cl)c4C#N)cc23)nc1 (centres undefined) | 5.6 |
| Cc1nnc(C(C)Nc2cc(=O)n(C)c3ccc(Nc4ccnc(Cl)c4C#N)cc23)o1 (centres undefined) | < 0.2 |
| CC(Nc1cc(=O)n(CC2CC2)c2ccc(Nc3ccnc(Cl)c3C#N)cc12)c1ncccn1 (centres undefined) | 8.5 |
| Cn1c(=O)cc(NC(C)(C)c2ncccn2)c2cc(Nc3ccnc(Cl)c3C#N)ccc21 | 1.8 |
| CC(Nc1cc(=O)n(C)c2ccc(Nc3ccnc(Cl)c3C#N)cc12)c1ncco1 (centres undefined) | 1 |
| Cn1c(=O)cc(NC(C)(C)c2ncc(C3CC3)cn2)c2cc(Nc3ccnc(Cl)c3C#N)ccc21 | 35 |
| C[C@@H](Nc1cc(=O)n(C)c2ccc(Nc3ccnc(Cl)c3C#N)cc12)c1ncccn1 | 0.8 |
| CC(Nc1cc(=O)n(CC2CCC2)c2ccc(Nc3ccnc(Cl)c3C#N)cc12)c1ncccn1 (centres undefined) | 21 |
| CC(Nc1cc(=O)n(C)c2ccc(Nc3ccnc(Cl)c3C#N)cc12)c1ncc(C2CC2)cn1 (centres undefined) | 14 |
| CC(Nc1cc(=O)n(C)c2ccc(Nc3ccnc(Cl)c3C#N)cc12)c1ncn(C)n1 (centres undefined) | 1.8 |
| CNC(=O)C(C)Nc1cc(=O)n(C)c2ccc(Nc3ccnc(Cl)c3C#N)cc12 (centres undefined) | < 0.2 |
